Test results from article PMC9540525 (Cancer, 2022).
“Also recorded” adds a separate entry of the source.

Assay: Phase 1 study CC-90011-ST-001: safety, adverse events
Assay type: in vivo, human
Outline: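 Treated population: all patients given at least one oral dose of test compound (once weekly, 28-day cycles; expansion 60 mg). Adverse events were graded by NCI CTCAE v4.03. Dose reductions were permitted in any cycle, including cycle 1. Treatment could be interrupted for up to 4 weeks, until toxicity returned to grade ≤1 or baseline.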

[1] = dose escalation, n = 50, patients (%)
[2] = dose expansion, NEN, n = 16, patients (%)
[3] = dose expansion, R/R MZL, n = 3, patients (%)
[4] = dose expansion, n = 19, patients (%)

COc1ccc(-c2c(-c3ccc(C#N)c(F)c3)nc(N3CCC(N)CC3)n(C)c2=O)cc1F [CC‐90011]
TEAE any grade: Abdominal pain [1]: 7 (14)
TEAE any grade: Acute kidney injury [1]: 1 (2)
TEAE any grade: Anemia [1]: 14 (28)
TEAE any grade: Arthralgia [1]: 9 (18)
TEAE any grade: Back pain [1]: 7 (14)
TEAE any grade: Bone pain [1]: 1 (2)
TEAE any grade: Bronchitis [1]: 2 (4)
TEAE any grade: Constipation [1]: 11 (22)
TEAE any grade: Cough [1]: 6 (12)
TEAE any grade: Decreased appetite [1]: 10 (20)
TEAE any grade: Diarrhea [1]: 10 (20)
TEAE any grade: Dizziness [1]: 3 (6)
TEAE any grade: Dysgeusia [1]: 3 (6)
TEAE any grade: Dyspnea [1]: 5 (10)
TEAE any grade: Epistaxis [1]: 2 (4)
TEAE any grade: Fatigue/asthenia [1]: 24 (48)
TEAE any grade: Headache [1]: 5 (10)
TEAE any grade: Hepatic pain [1]: 1 (2)
TEAE any grade: Hypokalemia [1]: 5 (10)
TEAE any grade: Increased ALT [1]: 6 (12)
TEAE any grade: Increased AST [1]: 6 (12)
TEAE any grade: Lipase increased [1]: 2 (4)
TEAE any grade: Musculoskeletal pain [1]: 1 (2)
TEAE any grade: Nausea [1]: 11 (22)
TEAE any grade: Neutropenia [1]: 6 (12)
TEAE any grade: Peripheral sensory neuropathy [1]: 2 (4)
TEAE any grade: Pruritus [1]: 3 (6)
TEAE any grade: Pyrexia [1]: 10 (20)
TEAE any grade: Sciatica [1]: 1 (2)
TEAE any grade: Thrombocytopenia [1]: 23 (46)
TEAE any grade: Tumor pain [1]: 5 (10)
TEAE any grade: Vomiting [1]: 14 (28)
TEAE any grade: ≥1 event [1]: 48 (96)
TEAE grade 3/4: Abdominal pain [1]: 0 (0)
TEAE grade 3/4: Acute kidney injury [1]: 0 (0)
TEAE grade 3/4: Anemia [1]: 3 (6)
TEAE grade 3/4: Arthralgia [1]: 0 (0)
TEAE grade 3/4: Back pain [1]: 0 (0)
TEAE grade 3/4: Bone pain [1]: 1 (2)
TEAE grade 3/4: Bronchitis [1]: 0 (0)
TEAE grade 3/4: Constipation [1]: 0 (0)
TEAE grade 3/4: Cough [1]: 0 (0)
TEAE grade 3/4: Decreased appetite [1]: 1 (2)
TEAE grade 3/4: Diarrhea [1]: 1 (2)
TEAE grade 3/4: Dizziness [1]: 0 (0)
TEAE grade 3/4: Dysgeusia [1]: 0 (0)
TEAE grade 3/4: Dyspnea [1]: 0 (0)
TEAE grade 3/4: Epistaxis [1]: 0 (0)
TEAE grade 3/4: Fatigue/asthenia [1]: 1 (2)
TEAE grade 3/4: Headache [1]: 0 (0)
TEAE grade 3/4: Hepatic pain [1]: 0 (0)
TEAE grade 3/4: Hypokalemia [1]: 1 (2)
TEAE grade 3/4: Increased ALT [1]: 2 (4)
TEAE grade 3/4: Increased AST [1]: 1 (2)
TEAE grade 3/4: Lipase increased [1]: 2 (4)
TEAE grade 3/4: Musculoskeletal pain [1]: 0 (0)
TEAE grade 3/4: Nausea [1]: 0 (0)
TEAE grade 3/4: Neutropenia [1]: 4 (8)
TEAE grade 3/4: Peripheral sensory neuropathy [1]: 0 (0)
TEAE grade 3/4: Pruritus [1]: 0 (0)
TEAE grade 3/4: Pyrexia [1]: 0 (0)
TEAE grade 3/4: Sciatica [1]: 0 (0)
TEAE grade 3/4: Thrombocytopenia [1]: 12 (24)
TEAE grade 3/4: Tumor pain [1]: 1 (2)
TEAE grade 3/4: Vomiting [1]: 0 (0)
TEAE grade 3/4: ≥1 event [1]: 24 (48)
TEAE leading to treatment discontinuation (dose expansion): No patients; also recorded: none of the TEAEs
febrile neutropenia (dose expansion): no febrile neutropenia was observed
anemia leading to a dose reduction, patients (dose expansion, 19 patients): 5%
hematologic events leading to a dose interruption, patients (dose expansion, 19 patients): 47%
neutropenia leading to a dose reduction, patients (dose expansion, 19 patients): 5%
patients with at least one TEAE leading to a dose interruption (dose expansion, 19 patients): 58%
patients with at least one TEAE leading to a dose reduction (dose expansion, 19 patients): 26%
thrombocytopenia leading to a dose reduction, patients (dose expansion, 19 patients): 26%
TRAE grade 3/4: Thrombocytopenia (dose expansion, NEN cohort, n=16): 6 n (%)
TEAE any grade: Abdominal pain [2]: 0 (0)
TEAE any grade: Acute kidney injury [2]: 1 (6)
TEAE any grade: Anemia [2]: 6 (38)
TEAE any grade: Arthralgia [2]: 6 (38)
TEAE any grade: Back pain [2]: 1 (6)
TEAE any grade: Bone pain [2]: 2 (13)
TEAE any grade: Bronchitis [2]: 2 (13)
TEAE any grade: Constipation [2]: 5 (31)
TEAE any grade: Cough [2]: 3 (19)
TEAE any grade: Decreased appetite [2]: 3 (19)
TEAE any grade: Diarrhea [2]: 5 (31)
TEAE any grade: Dizziness [2]: 2 (13)
TEAE any grade: Dysgeusia [2]: 4 (25)
TEAE any grade: Dyspnea [2]: 2 (13)
TEAE any grade: Epistaxis [2]: 3 (19)
TEAE any grade: Fatigue/asthenia [2]: 9 (56)
TEAE any grade: Headache [2]: 0 (0)
TEAE any grade: Hepatic pain [2]: 2 (13)
TEAE any grade: Hypokalemia [2]: 2 (13)
TEAE any grade: Increased ALT [2]: 0 (0)
TEAE any grade: Increased AST [2]: 1 (6)
TEAE any grade: Lipase increased [2]: 2 (13)
TEAE any grade: Musculoskeletal pain [2]: 1 (6)
TEAE any grade: Nausea [2]: 5 (31)
TEAE any grade: Neutropenia [2]: 3 (19)
TEAE any grade: Peripheral sensory neuropathy [2]: 2 (13)
TEAE any grade: Pruritus [2]: 2 (13)
TEAE any grade: Pyrexia [2]: 0 (0)
TEAE any grade: Sciatica [2]: 2 (13)
TEAE any grade: Tumor pain [2]: 0 (0)
TEAE any grade: Vomiting [2]: 2 (13)
TEAE grade 3/4: Abdominal pain [2]: 0 (0)
TEAE grade 3/4: Acute kidney injury [2]: 0 (0)
TEAE grade 3/4: Anemia [2]: 1 (6)
TEAE grade 3/4: Arthralgia [2]: 0 (0)
TEAE grade 3/4: Back pain [2]: 0 (0)
TEAE grade 3/4: Bone pain [2]: 0 (0)
TEAE grade 3/4: Bronchitis [2]: 0 (0)
TEAE grade 3/4: Constipation [2]: 0 (0)
TEAE grade 3/4: Cough [2]: 0 (0)
TEAE grade 3/4: Decreased appetite [2]: 0 (0)
TEAE grade 3/4: Diarrhea [2]: 0 (0)
TEAE grade 3/4: Dizziness [2]: 0 (0)
TEAE grade 3/4: Dysgeusia [2]: 0 (0)
TEAE grade 3/4: Dyspnea [2]: 0 (0)
TEAE grade 3/4: Epistaxis [2]: 0 (0)
TEAE grade 3/4: Headache [2]: 0 (0)
TEAE grade 3/4: Hepatic pain [2]: 1 (6)
TEAE grade 3/4: Hypokalemia [2]: 0 (0)
TEAE grade 3/4: Increased ALT [2]: 0 (0)
TEAE grade 3/4: Increased AST [2]: 0 (0)
TEAE grade 3/4: Lipase increased [2]: 0 (0)
TEAE grade 3/4: Musculoskeletal pain [2]: 0 (0)
TEAE grade 3/4: Nausea [2]: 0 (0)
TEAE grade 3/4: Peripheral sensory neuropathy [2]: 0 (0)
TEAE grade 3/4: Pruritus [2]: 0 (0)
TEAE grade 3/4: Pyrexia [2]: 0 (0)
TEAE grade 3/4: Sciatica [2]: 0 (0)
TEAE grade 3/4: Tumor pain [2]: 0 (0)
TEAE grade 3/4: Vomiting [2]: 0 (0)
TEAE any grade: Abdominal pain [3]: 0 (0)
TEAE any grade: Acute kidney injury [3]: 1 (33)
TEAE any grade: Anemia [3]: 1 (33)
TEAE any grade: Arthralgia [3]: 0 (0)
TEAE any grade: Back pain [3]: 0 (0)
TEAE any grade: Bone pain [3]: 1 (33)
TEAE any grade: Bronchitis [3]: 0 (0)
TEAE any grade: Constipation [3]: 1 (33)
TEAE any grade: Cough [3]: 1 (33)
TEAE any grade: Decreased appetite [3]: 0 (0)
TEAE any grade: Diarrhea [3]: 0 (0)
TEAE any grade: Dizziness [3]: 0 (0)
TEAE any grade: Dysgeusia [3]: 0 (0)
TEAE any grade: Dyspnea [3]: 1 (33)
TEAE any grade: Epistaxis [3]: 0 (0)
TEAE any grade: Headache [3]: 0 (0)
TEAE any grade: Hepatic pain [3]: 0 (0)
TEAE any grade: Hypokalemia [3]: 0 (0)
TEAE any grade: Increased ALT [3]: 0 (0)
TEAE any grade: Increased AST [3]: 0 (0)
TEAE any grade: Lipase increased [3]: 0 (0)
TEAE any grade: Musculoskeletal pain [3]: 0 (0)
TEAE any grade: Nausea [3]: 1 (33)
TEAE any grade: Neutropenia [3]: 1 (33)
TEAE any grade: Peripheral sensory neuropathy [3]: 0 (0)
TEAE any grade: Pruritus [3]: 0 (0)
TEAE any grade: Pyrexia [3]: 0 (0)
TEAE any grade: Sciatica [3]: 0 (0)
TEAE any grade: Tumor pain [3]: 1 (33)
TEAE any grade: Vomiting [3]: 0 (0)
TEAE grade 3/4: Abdominal pain [3]: 0 (0)
TEAE grade 3/4: Acute kidney injury [3]: 0 (0)
TEAE grade 3/4: Anemia [3]: 0 (0)
TEAE grade 3/4: Arthralgia [3]: 0 (0)
TEAE grade 3/4: Back pain [3]: 0 (0)
TEAE grade 3/4: Bone pain [3]: 0 (0)
TEAE grade 3/4: Bronchitis [3]: 0 (0)
TEAE grade 3/4: Constipation [3]: 0 (0)
TEAE grade 3/4: Cough [3]: 0 (0)
TEAE grade 3/4: Decreased appetite [3]: 0 (0)
TEAE grade 3/4: Diarrhea [3]: 0 (0)
TEAE grade 3/4: Dizziness [3]: 0 (0)
TEAE grade 3/4: Dysgeusia [3]: 0 (0)
TEAE grade 3/4: Dyspnea [3]: 0 (0)
TEAE grade 3/4: Epistaxis [3]: 0 (0)
TEAE grade 3/4: Fatigue/asthenia [3]: 0 (0)
TEAE grade 3/4: Headache [3]: 0 (0)
TEAE grade 3/4: Hepatic pain [3]: 0 (0)
TEAE grade 3/4: Hypokalemia [3]: 0 (0)
TEAE grade 3/4: Increased ALT [3]: 0 (0)
TEAE grade 3/4: Increased AST [3]: 0 (0)
TEAE grade 3/4: Lipase increased [3]: 0 (0)
TEAE grade 3/4: Musculoskeletal pain [3]: 0 (0)
TEAE grade 3/4: Nausea [3]: 0 (0)
TEAE grade 3/4: Peripheral sensory neuropathy [3]: 0 (0)
TEAE grade 3/4: Pruritus [3]: 0 (0)
TEAE grade 3/4: Pyrexia [3]: 0 (0)
TEAE grade 3/4: Sciatica [3]: 0 (0)
TEAE grade 3/4: Thrombocytopenia [3]: 0 (0)
TEAE grade 3/4: Tumor pain [3]: 0 (0)
TEAE grade 3/4: Vomiting [3]: 0 (0)
TEAE any grade: ≥1 event [4]: 19 (100)
TEAE grade 3/4: ≥1 event [4]: 13 (68)
Serious TEAE: Anemia (dose expansion, n=19): 1 n (%)
Serious TEAE: Biliary tract infection (dose expansion, n=19): 1 n (%)
Serious TEAE: Chest pain (dose expansion, n=19): 1 n (%)
Serious TEAE: Fatigue (dose expansion, n=19): 1 n (%)
Serious TEAE: General health deterioration (dose expansion, n=19): 1 n (%)
Serious TEAE: Hepatic hemorrhage (dose expansion, n=19): 1 n (%)
Serious TEAE: Hepatic pain (dose expansion, n=19): 1 n (%)
Serious TEAE: Oxygen saturation decreased (dose expansion, n=19): 1 n (%)
Serious TEAE: Pulmonary hemorrhage (dose expansion, n=19): 1 n (%)
Serious TEAE: Respiratory failure (dose expansion, n=19): 1 n (%)
Serious TEAE: Thrombocytopenia (dose expansion, n=19): 1 n (%)
Serious TEAE: Upper respiratory tract infection (dose expansion, n=19): 1 n (%)
TEAE with an outcome of death (dose expansion, upper respiratory tract infection, not considered treatment-related): One patient
new safety concerns or late toxicities with longer follow-up (follow-up of approximately 5 years and >4 years of treatment): No new safety concerns or late toxicities were identified
